Data reported in the EternaBench riboswitch data.

System: MS2 coat protein
Test: apparent Kd, MS2 coat protein; higher = weaker binding; RNA-MaP array; FMN 200 µM where present
In short: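 The titrant was SNAP-549-labelled MS2 coat protein, run from 0.7 or 1.5 nM in doubling steps to 3 µM. It was applied to designs transcribed by stalled E. coli RNA polymerase on Illumina sequencing-chip clusters, without ligand first and then with constant ligand, in 100 mM Tris-HCl pH 7.5, 80 mM KCl, 4 mM MgCl2, BSA, DTT, yeast tRNA and Tween-20. The apparent Kd is the median of filtered per-cluster binding-curve fits, with green signal normalised to red-channel RNA signal and control-cluster median Fmax.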

[1] = designed as: OFF switch for flavin mononucleotide, no ligand
[2] = ligand present: flavin mononucleotide, designed as: OFF switch for flavin mononucleotide
[3] = designed as: ON switch for flavin mononucleotide, no ligand
[4] = ligand present: flavin mononucleotide, designed as: ON switch for flavin mononucleotide

| Sequence | apparent Kd [1] [nM] | apparent Kd [2] [nM] | apparent Kd [3] [nM] | apparent Kd [4] [nM] |
| --- | --- | --- | --- | --- |
| CUAUUGUGAGGAUAUCAGGUGUGCUAGCGUACUGGUACAUCUGAGAAGGCACAUGAGGAUCACCCAUGUUUCUU | 19.3 | 56.2 |  |  |
| UUAAUUAAUUAAUUAUACAUGAGGAUCACCCAUGUAAGUGAUCAGGAUAUCAGCUCGUGUAGAGCUGAGAAGGGAUACAUGUAA |  |  | 194 | 102 |
| GUGCAAUGAGGAUAUACGUUGGUGAACAUCUGUGUGCUCCUACAUGAGGAUCACCCAUGUAGAAGGCAUGUCAC | 11.4 | 17.1 |  |  |
| GUUCUCGGAGGAUAUACACAGUGAGAACCCGCGCAAGCGGGACAUGAGGAUCACCCAUGUAGAAGGUCGAGCAA | 70.2 | 170 |  |  |
| AAGCUGCGCCAGAAGGGACCGACAUGAGGAUCACCCAUGUCCACAAGAGUCAGGAUAUGGCGUGGAGGCUCGUUCAAGUCCAGG |  |  | 13.5 | 5.73 |
| AGAUUUGUACAUGAGGAUCACCCAUGUUAAUAGGUGGUAGUCAGAAGGCAUUGAUAGAGUUUUAAUGAGGAUAUGAAUAUACAG |  |  | 267 | 126 |
| AUCAUGUCAGGAUAUGUGACAUGGAUCUUCGGAUCAAGAUCACAGAAGGGACAUGAGGAUCACCCAUGUCGAUC | 98.8 | 53.4 |  |  |
| UGACGGAGCUGAGGAUAUAACAUGAGGAUCACCCAUGUAAGUCUCCAGGAAACUGGAGACAAAUGUUAGAAGGCAGCUCCGUCA | 39.4 | 50.7 |  |  |
| AGAAAGUGAGGAUAUACGAAACCAGCCUAAAUGGCUGGAAAGUAGAAGGCACAUGAGGAUCACCCAUGUAAAGA | 24.4 | 31.6 |  |  |
| AGCUGGAGAGGAUAUACGUAAGUGAAAAAAGUCUGAUAACUACAUGAGGAUCACCCAUGUAGAAGGCUCUGGCA | 19.3 | 33.2 |  |  |
| UUACUCAUGUAAGGAUAUGCAGCCGUUUCGGCUGCAGAAGGUACUAUAAUACAUGAGGAUCACCCAUGUCUUUUUAAAUUUUAC |  |  | 109 | 35.2 |
| GCACAUUUGUAAGGAUAUACAACAUGAGGAUCACCCAUGUGUUGGAAUUUAGUAGAAGGUACAGACAUGAGUAUCACUUUUGUA |  |  | 72.7 | 51.9 |
| UCGAUGCUAGGAUAUACUUAUAAAACUACUGUAGAGUCUUCACAUGAGGAUCACCCAUGUAGAAGGAGCAUCUA | 20 | 16 |  |  |
| AAGUAGACGGUGAGGAUAUAGGUCGAAUGACCGAUCUAGAAGGCACAUGAGGAUCACCCAUGUGGGUAACGUCG | 17.8 | 20.7 |  |  |
| GAAUAAUUGAUCCAAUUUAACUACAUGAGGAUCACCCAUGUGCAGGAUAUCGUAAUAUUUAUUUUCGAGAAGGGCAAGAACGGU | 162 | 320 |  |  |
| ACAUGAUAUGUAGGAUAUCACAUUAAUUGUUUUAUAAUUGUAAUUUGGAUUUGAGAAGGACAUUUACAUGAGGAUCACCCAUGU | 15.9 | 12.1 |  |  |
| GCUCGAUGUGCUGAAAACAUGAGGAUCACCCAUGUAAAUGAUCAGGAUAUUUACGUGCUUUAUGUAGAGAAGGGAUCAUCGAGC |  |  | 260 | 78.3 |
| CUGCCUUAUGUAGGAUAUGCAUAGCAUUGCUAUGCAGAAGGACAUGAGGAUCACCCAUGUAUGUUAUCAAUACAUAUCUGGCAG | 17.5 | 54.5 |  |  |
| GGGCAUAAUACAUGAGGAUCACCCAUGUCAGAAAGGGUAAUCAGAAGGUACUAUUAGAGAAAGAGUAAGGAUAUGAAUAUGCCC |  |  | 973 | 103 |

| Sequence | apparent Kd [1] [nM] | apparent Kd [2] [nM] | apparent Kd [3] [nM] | apparent Kd [4] [nM] |
| --- | --- | --- | --- | --- |
| UAGAUGGGAGGAUAUACGUAGAUGCGGAUUCGUGUGGUGCUACAUGAGGAUCACCCAUGUAGAAGGCCCGUCUU | 17.1 | 72.2 |  |  |
| UAUUUGCAAGGAUAUGAUUUAAGUAACAUGAGGAUCACCCAUGUUUAUCCGUUGUUAUGUUCAGAAGGUGCGUGAU | 50.8 | 72.4 |  |  |
| UUUACAUGAGGAUCACCCAUGUAUAGAACGGUUCAUUAAAGUGAGGAUAUACAUAAUUUUAAAUUGUAGAAGGCACUGGGUACA |  |  | 17.7 | 19.1 |
| UGAGCAUGAGGAUAUACUUGGCGUGCGUGAGCACGAGGUUUACAUGAGGAUCACCCAUGUAGAAGGCAUGUUCU | 18.2 | 51.6 |  |  |
| GGAUAGGACAGAGGAUAUACGUGCUAGAGAUACUAGCAAAAUUUCCUCACAUGAGGAUCACCCAUGUAGAAGGUUGUCCUAUCG | 5.14 | 11.8 |  |  |
| UGUAUACAUGAGGAUCACCCAUGUAAGGAUAUGCUUUAUUAUUAUUAUUAUUAUUAUUGCAGAAGGUACAUUAU | 35.8 | 35.9 |  |  |
| CCUCGACAUGAGGAUCACCCAUGUCAGGAUAUUGUGUUUCGGGUUUUUUACCGUUAGGCAAGAAGGGAUGUGUG | 29.2 | 40.2 |  |  |
| GAUUACAAGUAAGGAUAUGUAUAUGAAACAUAUACAGAAGGUACAUGAGGAUCACCCAUGUUCUUGCAGCGCGAAUAUGUAAUC | 17.1 | 21.1 |  |  |
| AUCGAGUAAGGAUAUACAUGAGGAUCACCCAUGUCCGUGAGGUAAGUUUGUGUCCGGCGUAGAAGGUACUGCAU | 52.1 | 121 |  |  |
| GCCGCCCGAUCUGGCUUUUGGGCUAGAAGGGCAUAUGUGGUCCAGGACAUGAGGAUCACCCAUGUGCAGGAUAUAGCCCACCAC | 13.7 | 24.1 |  |  |
| GUCAAGUGAGGAUAUGAUUGUACAACAGACUAGCAUCUGCAUCAGAAGGCACAUGAGGAUCACCCAUGUUUGUC | 17.5 | 17.7 |  |  |
| GGAAGACAAAGUCUUCCAAAUCGAACAUGAGGAUCACCCAUGUAGGAUAUGCUACUCAAAGAGUAGCAGAAGGACAUGUGCUUU | 40.1 | 193 |  |  |
| AUCAGCUCGUCAGGAUAUACGUCACUGCGUCAGCAGUGUGGUAAAAUCACAUGAGGAUCACCCAUGUAGAAGGGACGAGCUGAU | 6.18 | 14.4 |  |  |
| UCUAGACAUGAGGAUCACCCAUGUGAGGAUAUGAUGCGAUCGUCGAAAGACGAUAGCAUCAGAAGGCACAUAUG | 154 | 469 |  |  |
| CGGUGACGUGUAGGAUAUGGCGAUGGGUUUUGGCCAGAAGGACAUGAGGAUCACCCAUGUGGUAGAGGGUUGGCGGCUGCCCGU | 47.4 | 181 |  |  |
| AAGGAUCGAGGAUAUACAUAGAUACAGAUACAUGUAGACCUACAUGAGGAUCACCCAUGUAGAAGGCGAUCCUA | 22.4 | 54.7 |  |  |
| GCCGGUUCCCUAGGAUAUGUACAUGAGGAUCACCCAUGUGCCUCUAGAGCCGGAACAGGGCAUGUACAGAAGGAGGGUCGACCC |  | 8.03 |  |  |
| CCGUUACAUGAGGAUCACCCAUGUGAGGAUAUGGUUCGGUACUGUCCUGUCGCGUACUCCAGAAGGCACGUGUC | 33.5 | 34.8 |  |  |
| CCUCCCUGAGGAUAUCCACCCUCAUACAUGAGGAUCACCCAUGUUCAUCCGUGGCUACCCGGAGAAGGCAGCUCUG | 57.8 | 49.7 |  |  |

| Sequence | apparent Kd [1] [nM] | apparent Kd [2] [nM] | apparent Kd [3] [nM] | apparent Kd [4] [nM] |
| --- | --- | --- | --- | --- |
| AUUUGCGAAUCAGGAUAUGGACCAGCACAUGAGGAUCACCCAUGUCUGCCGGCGAGCCGGCUAGGCCAGAAGGGAUGUGCUCAA |  |  | 87 | 18.2 |
| UUAAAUCAUGUAGGAUAUGCAUGGCGAAGCUACGCAGAAGGACAUGAGGAUCACCCAUGUUAUAGCUACCCAGUACGGUGGCAA | 95.5 | 251 |  |  |
| UUAAAGGCAGGAUAUACAUUUUUUUUAUUAUCCUCAUUAUUACAUGAGGAUCACCCAUGUAGAAGGGCCAAAUU | 81.7 | 54.1 |  |  |
| GUAUCGUGAGGAUAUCAUGAUUGACUUAAUUUAUGUCAGCGUGAGAAGGCACAUGAGGAUCACCCAUGUGAUUA | 22.8 | 54.8 |  |  |
| UUUGCAUUCCGAGGAUAUUCAUAUAAUAAAUAAACAUGAGGAUCACCCAUGUGGCGAAAGCCUAGGGAGAAGGCGGAAUGCUUU |  |  | 184 | 22 |
| GGAGCCGGUACUGAGGAUAUUCAUAUUAAAACAUGAGGAUCACCCAUGUAGGCCAGAAGGCCUUGGGAGAAGGCAGAUCGGCUCC |  |  | 408 | 25.9 |
| GUAGCAUACCGAGGAUAUUCAUACCGGAAACGGACAUGAGGAUCACCCAUGUUUAGAAAUAAUUGGGAGAAGGCGGAAUGCUAC |  |  | 232 | 44.7 |
| GUCAGCUCGUGAGGAUAUACAACACCGCUUCGGCAGUGUAUUAAGAUCACAUGAGGAUCACCCAUGUAGAAGGCACGAGCUGAU | 12.9 | 255 |  |  |
| GUAAAGUGAGGAUAUGGUAAUUUAAUUAUUAAUUAAUUAAUCCAGAAGGCACAUGAGGAUCACCCAUGUAAAGG | 39.6 | 74.6 |  |  |
| AUCAGCUCGUCAGGAUAUGCGUCACUGCGUCAGCAGUGUGGUAAGAUCACAUGAGGAUCACCCAUGUAGAAGGGACGAGCUGAU | 9.59 | 88.2 |  |  |
| GCCAUCACAUGAGGAUAUGCUCCCGUUUCGGGAGCAGAAGGCAUGUCAUAAGACAUGAGGAUCACCCAUGUAGUUAAGAUGGCA |  |  | 375 | 13.3 |
| GUGUACAGAGGAUAUACUGGAGCUAGGAAACUAGCAACUUCACAUGAGGAUCACCCAUGUAGAAGGCUGUACAC | 17.1 | 65.7 |  |  |
| AAAAAGCGAGGAUAUACGAGUCAAAGAAAAGACAAGGAGAAACAUGAGGAUCACCCAUGUAGAAGGCGCAAAAA | 20.5 | 23.3 |  |  |
| AAAAAGUCAGGAUAUCGUAGAAAAAUAUAAAUAAGAAAGUACGAGAAGGGACAUGAGGAUCACCCAUGUAAAAA | 33.1 | 36.9 |  |  |
| CGCAAGUCAGGAUAUUCGACAGGUAAAUCAGUGGAUCAGUAGGAGAAGGGACAUGAGGAUCACCCAUGUAUGUA | 49.7 | 29.6 |  |  |
| CCUCAGUAAGGAUAUCAGCUUAAGGAGGUGGUAAAGAGAGCUGAGAAGGUACAUGAGGAUCACCCAUGUUAAAA | 91.1 | 227 |  |  |
| ACUAAAGAAGGAUAUACUAACGAACCUCAAACAUAGAUAAAACAUGAGGAUCACCCAUGUAGAAGGUCUAGACU | 31.7 | 39.6 |  |  |
| AAAGACAGACAUGAGGAUCACCCAUGUUACGAAGAUAAUGGGAGAAGGGCGAUUGCAAAGCAAUCGCAGGAUAUUCGUAUUGUC |  |  | 21.1 | 8.93 |
